# Measurements taken from PubChem BioAssay.
# Active and inactive are the calls of the source.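 Rule for the calls, unless noted: active = viability at or under a set limit in both replicates, limit being median viability minus 3 SD (cut at about 48% in these data, passing the limit was not always enough); inconclusive = at or under the limit in just one replicate; inactive = at or above the limit in both replicates.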
# How the values were obtained:
# [1] = HUVEC growth inhibition – cell-based, human, primary screen (AID 575;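 active = viability at or below 30% in both replicate assays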;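 note: 100% = median of untreated cell wells with 0.1% DMSO on each plate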); details: HUVEC proliferation, CellTiter-Glo luminescence, 72 h; at 10 µM; stronger effect = lower value
# Procedure, shortened: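 Test system: primary human umbilical vein endothelial cells; medium: endothelial basal medium with 2% FBS plus growth supplements; dosing: 10 µM compound only; times: 72 h treatment at 37 °C; signal: CTG luminescence; read-out: % viability relative to median vehicle-well signal on each plate; control set: vehicle and MePR control wells; plate: 384-well, collagen-coated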
# [2] = growth inhibitors of H69AR lung tumor, primary screen, human, duplicate replicates (AID 580); details: H69AR lung tumor cells viability, ATP luminescence, 72 h; at 10 µM; stronger effect = lower value;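 note: 100% = mean luminescence of untreated wells and 0% = no signal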
# [3] = reversal of MRP1-mediated doxorubicin resistance, pilot screen, H69AR cells, doxorubicin co-treatment (AID 601;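 active = viability loss from added drug above about 55%, and viability with drug at most 40%, in both replicates, limit read from the data, passing the limit was not always enough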); details: CellTiter-Glo, 72 h, at 10 µM; for differential viability (reversal): stronger effect = higher value
# [4] = 384-well plate pilot, post-Golgi transport modulator project, inhibition of yeast transport mutant growth (AID 636; in the data active = inhibition above about 31%); details: absorbance 615 nm, about 18 h, stronger effect = higher value
# [5] = growth suppression of yeast trafficking mutant, preliminary HTS, modulators of trafficking downstream of Golgi apparatus project, 1536-format plate, OD 615 nm (AID 637; in the data active = inhibition above about 30%); details: yeast transport mutant growth, absorbance 615 nm, 18 h; stronger effect = higher value
# [6] = H69AR cells + 2 uM doxorubicin, measured here: viability with 2 uM doxorubicin, stronger effect = lower value
# [7] = H69AR cells, compound alone cytotoxicity
SMILES,viability [1],viability [2],differential viability (reversal) ([3]; H69AR cells + 2 uM doxorubicin),"viability [3, 6] [%]","viability [3, 7] [%]",inhibition [4],inhibition [5]
Cc1cc(C)c(S(=O)(=O)N(C)CC(N)=O)c(C)c1,95% (inactive),91.7% (inactive),-12.6% (inactive),104,91.7,2.37% (inactive),-4.13% (inactive)
COc1ccc2c(c1)C(=O)N(c1ccccc1OC)C(=O)C2,74.9% (inactive),92.8% (inactive),-8.61% (inactive),101,92.8,-3.87% (inactive),0.32% (inactive)
Oc1cccc2ccc(Nc3ccccn3)nc12,2.4% (active),1.99% (active),0.495% (inactive),1.5,1.99,-4.16% (inactive),2.22% (inactive)
Nc1cc(C(=O)O)ccc1Nc1ccccc1,86.8% (inactive),111% (inactive),11.5% (inactive),99.8,111,-5.06% (inactive),2.38% (inactive)
COc1ccccc1C(=O)NCCNC(=O)c1ccco1,112% (inactive),91.6% (inactive),-4.88% (inactive),96.5,91.6,-4.53% (inactive),0.48% (inactive)
COc1ccccc1NC(=O)N1c2ccc(F)cc2CCC1C (stereo not given),83.3% (inactive),99% (inactive),15% (inactive),84,99,-2.47% (inactive),3.02% (inactive)
COc1ccccc1-c1c(C)nn2c(C)c(C(C)=O)cnc12,111% (inactive),94.3% (inactive),10.3% (inactive),84,94.3,-6.1% (inactive),1.27% (inactive)
CSc1nnc(-c2cnccn2)n1C,107% (inactive),90.7% (inactive),0.99% (inactive),89.7,90.7,-0.39% (inactive),4.92% (inactive)
Cc1ccc(SC(C)c2nc(-c3ccccc3)no2)cc1 (stereo not given),114% (inactive),99.9% (inactive),4.68% (inactive),95.2,99.9,-6.13% (inactive),-5.08% (inactive)
COc1cc(OC)cc(-c2nc(N)n[nH]2)c1,97.8% (inactive),103% (inactive),5.86% (inactive),97.3,103,-6.4% (inactive),2.06% (inactive)
